Data from ChEMBL document CHEMBL5715951, “Synergistic Reactivation of Latent HIV Expression by Ingenol-3-Angelate, PEP005, Targeted NF-kB Signaling in Combination with JQ1 Induced p-TEFb Activation” (PLoS Pathog, 2015).
Active and inactive are the calls of the source. No cut-off for these calls is given here.

Experiments:
J-Lat A1 [1] = assay: Anti retroviral activity against human J-Lat A1 cells harboring a single copy of latent HIV LTR assessed as HIV reactivation at 500 nM incubated for 24 hrs by flow cytometry analysis; format: functional, cell-based
Method in brief: (§1)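 J-Lat A1 cells (single latent LTR-GFP copy) treated 24 h at fixed levels (10 nM PEP005, 500 nM SAHA, 2 μM JQ1/GSK343/Prostratin, 10 ng/ml TNF, 5 ng/ml PMA); percentage GFP-positive cells by flow cytometry.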

[2] = Inhibition of PKCtheta/PKCdelta in HIV infected human J-Lat A cells assessed as reduction of PEP005 induced disruption of HIV latency treated at 2.5 nM relative to control; parameters: species or system J-Lat A1; scale not given: the % may be the effect or the level left; conditions: condition hiv infection
J-Lat A1 [3] = assay: Anti retroviral activity against human J-Lat A1 cells harboring a single copy of latent HIV LTR assessed as HIV reactivation at 2 uM incubated for 24 hrs by flow cytometry analysis; format: functional, cell-based; method in brief: as §1
J-Lat A1 [4] = assay: Anti retroviral activity against human J-Lat A1 cells harboring a single copy of latent HIV LTR assessed as HIV reactivation by flow cytometry analysis; format: functional, cell-based; conditions: dose 2-40 nM
Method in brief: (§2)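 J-Lat A1 cells exposed to PEP005 over 2–40 nM for 24 h; HIV reactivation as GFP expression by flow cytometry, fold versus untreated; viability by Live/Dead dye staining, flow cytometry.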

J-Lat A1 [5] = assay: Effect on NF kappaB/p65 expression in human […] at 12 nM upto 6 hrs by Western blotting analysis; format: functional, cell-based
Method in brief: (§3)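 One million J-Lat A1 cells incubated with 12 nM PEP005 up to 6 h; RIPA extracts with protease/phosphatase inhibitors; immunoblots for PKC isoforms, phospho-PKCδ/θ, NF-κB/p65 and phospho-IκBα (Ser32), β (Thr19/Ser23), ε (Ser18/22); band intensities by densitometry, three independent experiments.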

U1 [6] = assay: Anti retroviral activity against human U1 cells harbouring HIV genomes with Tat gene mutation assessed as fold increase in HIV reactivation at 6 nM by flow cytometry analysis; format: functional
J-Lat A1 [7] = assay: Anti retroviral activity against human J-Lat A1 cells harboring a single copy of latent HIV LTR assessed as HIV reactivation at 10 nM incubated for 24 hrs by flow cytometry analysis; format: functional, cell-based; method in brief: as §1
J-Lat A1 [8] = assay: Induction of PKC/NF-Kappa B pathway in human J-Lat A1 cells assessed as upregulation of PKC theta at 12 nM upto 6 hrs by Western blotting analysis; format: cell-based; method in brief: as §3
CD4+ T cell [9] = assay: Induction of pro-inflammatory cytokine IL-2 expression in human CD4+ T cells at 6 to 12 nM for 24 to 72 hrs by RT-qPCR analysis; format: functional, cell-based; conditions: dose 6-12 nM, time 24-72 hrs
Method in brief: (§4)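 CD4+ T cells from healthy HIV-negative donors treated with 6 or 12 nM PEP005 for 24 or 72 h; TNF-α, IFN-γ, IL-2 and IL-6 mRNA quantified by RT-qPCR normalized to GAPDH.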

J-Lat A1 [10] = assay: Cytotoxicity against human J-Lat A1 cells harboring a single copy of latent HIV LTR assessed as cell viability at 2 to 40 nM by Live/Dead dye staining assay; format: functional, cell-based; conditions: dose 2-40 nM; method in brief: as §2
J-Lat A1 [11] = assay: Induction of cell cycle arrest in human J-Lat A1 cells assessed as accumulation of cells at S phase at 12 nM for 24 hrs BrdU ELISA analysis; format: functional, cell-based
Method in brief: (§5)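 U1, J-Lat A1 or healthy-donor CD4+ T cells treated 24 h with 12 nM PEP005; S-phase progression by BrdU incorporation ELISA; doxorubicin […] positive control.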

CD4+ T cell [12] = assay: Induction of cell cycle arrest in human CD4+ T cells assessed as accumulation of cells at S phase at 12 nM for 24 hrs BrdU ELISA analysis; format: functional, cell-based; method in brief: as §5
U1 [13] = assay: Induction of cell cycle arrest in human U1 cells assessed as accumulation of cells at S phase at 12 nM for 24 hrs BrdU ELISA analysis; format: functional, cell-based; method in brief: as §5
[14] = Anti retroviral activity against human J-Lat A1 cells harboring a single copy of latent HIV LTR assessed as fold increase in HIV reactivation at 20 nM by flow cytometry analysis; format: functional; method in brief: as §2
CD4+ T cell [15] = assay: Induction of pro-inflammatory cytokine TNF-alpha expression in human CD4+ T cells at 6 to 12 nM for 24 to 72 hrs by RT-qPCR analysis; format: functional, cell-based; conditions: dose 6-12 nM, time 24-72 hrs; method in brief: as §4
J-Lat A1 [16] = assay: Induction of PKC/NF-Kappa B pathway in human J-Lat A1 cells assessed as upregulation of PKC mu/D at 12 nM upto 6 hrs by Western blotting analysis; format: cell-based; method in brief: as §3
CD4+ T cell [17] = assay: Induction of pro-inflammatory cytokine IL-6 expression in human CD4+ T cells at 6 to 12 nM for 24 to 72 hrs by RT-qPCR analysis; format: functional, cell-based; conditions: dose 6-12 nM, time 24-72 hrs; method in brief: as §4
[18] = Cytotoxicity against human CD4+ T cells assessed as change in CD38 expression at 12 nM for 24 hrs by RT-qPCR analysis; format: toxicity, cell-based; conditions: cd4+ t cell, 0.012 µM
Method in brief: (§6)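 CD4+ T cells purified from uninfected donors, treated 24 h with 12 nM; total RNA extracted and CD38, CD69, CD25 and HLA-DR transcripts measured by RT-qPCR.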

J-Lat A1 [19] = assay: Induction of PKC/NF-Kappa B pathway in human J-Lat A1 cells assessed as upregulation of PKC alpha at 12 nM upto 6 hrs by Western blotting analysis; format: cell-based; method in brief: as §3
[20] = Binding affinity of NFkappa B to HIV LTR in human J-Lat A1 cells assessed as fold increase at 12 nM by ChIP-qPCR analysis; conditions: condition hiv infection
Method in brief: (§7)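 ChIP-qPCR on J-Lat A1 cells, 1x10^6 per sample, given 12 nM PEP005 with or without a PKCδ/θ inhibitor. Cells fixed in 1% formaldehyde and lysed in SDS/EDTA/Tris pH 8.1 buffer with protease inhibitors. Chromatin sonicated to 200–1500 bp. Immune complexes taken on protein A/G-agarose for 45 min, then reverse cross-linked overnight. NF-κB/p65 binding at HIV LTR read by SYBR qPCR. Data from at least 3 independent experiments in triplicate.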

[21] = Induction of PKCtheta/PKCdelta phosphorylation at Ser676/Ser643 in human J-Lat A1 cells assessed as fold change measured after 30 mins; conditions: condition hiv infection, 0.5 h
[22] = Inhibition of PKCtheta/PKCdelta in HIV infected human J-Lat A cells assessed as reduction of HIV latent reactivation treated at 6 nM in presence of PKC inhibitor relative to control; parameters: species or system J-Lat A1; scale not given: the % may be the effect or the level left; conditions: condition hiv infection
Method in brief: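 J-Lat A1 cells got 6 nM PEP005 together with 1, 2 or 5 μM PKCθ/δ inhibitor. HIV reactivation was read as GFP expression by RT-qPCR against PEP005-only cells. Data from at least 3 independent experiments in triplicate.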

CD4+ T cell [23] = assay: Induction of pro-inflammatory cytokine IFN-gamma expression in human CD4+ T cells at 6 to 12 nM for 24 to 72 hrs by RT-qPCR analysis; format: functional, cell-based; conditions: dose 6-12 nM, time 24-72 hrs; method in brief: as §4
J-Lat A1 [24] = assay: Induction of PKC/NF-Kappa B pathway in human J-Lat A1 cells assessed as upregulation of PKC delta at 12 nM at 1 hr by Western blotting analysis; format: cell-based; method in brief: as §3
[25] = Cytotoxicity against human CD4+ T cells assessed as change in CD25 expression at 12 nM for 24 hrs by RT-qPCR analysis; format: toxicity, cell-based; conditions: cd4+ t cell, 0.012 µM; method in brief: as §6
[26] = biological target: T1, Inhibitor of nuclear factor kappa-B kinase subunit beta (Homo sapiens) (UniProt O14920); assay: Induction of IkappaB beta phosphorylation in human […] at 12 nM upto 6 hrs by Western blotting analysis; format: cell-based; conditions: J-Lat A1; method in brief: as §3
T1 sequence (whole entry): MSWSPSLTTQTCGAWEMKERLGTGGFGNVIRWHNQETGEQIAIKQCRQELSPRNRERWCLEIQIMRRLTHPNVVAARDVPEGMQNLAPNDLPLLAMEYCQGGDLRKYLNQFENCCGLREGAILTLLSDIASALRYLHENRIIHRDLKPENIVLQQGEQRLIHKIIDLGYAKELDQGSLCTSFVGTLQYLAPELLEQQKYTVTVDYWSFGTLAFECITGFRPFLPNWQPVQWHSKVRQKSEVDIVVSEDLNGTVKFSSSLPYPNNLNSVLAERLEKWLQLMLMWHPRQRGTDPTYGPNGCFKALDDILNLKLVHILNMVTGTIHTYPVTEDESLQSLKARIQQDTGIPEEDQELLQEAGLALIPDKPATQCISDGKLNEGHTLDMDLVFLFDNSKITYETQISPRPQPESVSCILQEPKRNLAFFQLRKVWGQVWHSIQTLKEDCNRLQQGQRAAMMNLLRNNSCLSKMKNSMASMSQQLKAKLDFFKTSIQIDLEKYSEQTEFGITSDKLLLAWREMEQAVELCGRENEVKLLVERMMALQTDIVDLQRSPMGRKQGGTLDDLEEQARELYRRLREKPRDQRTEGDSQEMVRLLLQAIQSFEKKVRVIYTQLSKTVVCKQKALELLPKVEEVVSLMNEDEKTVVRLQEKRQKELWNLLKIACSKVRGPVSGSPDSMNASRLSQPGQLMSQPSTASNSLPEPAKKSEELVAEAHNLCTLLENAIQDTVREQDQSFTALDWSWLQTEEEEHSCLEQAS

[27] = Cytotoxicity against human CD4+ T cells assessed as change in CD69 expression at 12 nM for 24 hrs by RT-qPCR analysis; format: toxicity, cell-based; conditions: cd4+ t cell, 0.012 µM; method in brief: as §6
[28] = Binding affinity of NFkappa B to HIV LTR in human J-Lat A1 cells assessed as reduction in compound induced fold increase at 12 nM in presence of PKC inhibitor by ChIP-qPCR analysis relative to control; parameters: scale not given: the % may be the effect or the level left; conditions: condition hiv infection; method in brief: as §7
J-Lat A1 [29] = assay: Anti retroviral activity against PEP005 treated human J-Lat A1 cells harboring a single copy of latent HIV LTR assessed as HIV reactivation at 2 uM incubated for 24 hrs by flow cytometry analysis; format: functional, cell-based
Method in brief: (§8)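 J-Lat A1 cells (RPMI1640, 10% FBS, 37°C, 5% CO2) exposed to 2 μM agent alone or combined with 6 nM PEP005 for 24 h; percentage of GFP-expressing cells by flow cytometry; Bliss independence model for synergy; ≥3 independent experiments in triplicate.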

U1 [30] = assay: Anti retroviral activity against PEP005 treated human U1 cells harbouring complete HIV genomes with Tat gene mutation assessed as fold increase in HIV reactivation at 2 uM followed by 6 nM of PEP005 incubated for 24 hrs by flow cytometry analysis; format: functional
J-Lat A1 [31] = assay: Anti retroviral activity against PEP005 treated human J-Lat A1 cells harboring a single copy of latent HIV LTR assessed as HIV reactivation at 2 uM followed by 6 nM of PEP005 incubated for 24 hrs by flow cytometry analysis; format: functional, cell-based; method in brief: as §8
J-Lat A1 [32] = assay: Anti retroviral activity against human J-Lat A1 cells harboring a single copy of latent HIV LTR assessed as HIV reactivation at 5 ng/ml incubated for 24 hrs by flow cytometry analysis; format: functional, cell-based; method in brief: as §1

O=C(CCCCCCC(=O)Nc1ccccc1)NO
Activity (J-Lat A1 [1]): Active

Cc1ccc(S(=O)(=O)/C=C/C#N)cc1
Activity [2]: 50%

CC(=O)O[C@@]12C[C@@H](C)[C@@]3(O)[C@@H](C=C(CO)C[C@]4(O)C(=O)C(C)=C[C@@H]34)[C@@H]1C2(C)C
Activity (J-Lat A1 [3]): Active

C/C=C(/C)C(=O)O[C@H]1C(C)=C[C@]23C(=O)[C@@H](C=C(CO)[C@@H](O)[C@]12O)[C@H]1[C@@H](C[C@H]3C)C1(C)C [INGENOL MEBUTATE]
Activity (J-Lat A1 [4]): Dose-Dependent Effect | Activity (J-Lat A1 [5]): inactive | fold change (FC) (U1 [6]): 25 | Activity (J-Lat A1 [7]): Active | Activity (J-Lat A1 [8]): inactive | Activity (CD4+ T cell [9]): inactive | Activity (J-Lat A1 [10]): inactive | Activity (J-Lat A1 [11]): inactive | Activity (CD4+ T cell [12]): inactive | Activity (U1 [13]): inactive | fold change (FC) [14]: 7 | Activity (CD4+ T cell [15]): inactive | Activity (J-Lat A1 [16]): inactive | Activity (CD4+ T cell [17]): inactive | Activity [18]: Non-Toxic | Activity (J-Lat A1 [19]): inactive | fold change (FC) [20]: 6 | fold change (FC) [21]: 2 | Activity [22]: >65% | Activity (CD4+ T cell [23]): inactive | Activity (J-Lat A1 [24]): Active | Activity [25]: Non-Toxic | Activity [26]: inactive | Activity [27]: Non-Toxic | Activity [28]: >70%

Cc1sc2c(c1C)C(c1ccc(Cl)cc1)=N[C@@H](CC(=O)OC(C)(C)C)c1nnc(C)n1-2
Activity (J-Lat A1 [29]): Active | Activity (J-Lat A1 [3]): Active | fold change (FC) (U1 [30]): 250 | Activity (J-Lat A1 [31]): Active

CCCCCCCCCCCCCC(=O)O[C@@H]1[C@@H](C)[C@@]2(O)[C@@H](C=C(CO)C[C@]3(O)C(=O)C(C)=C[C@@H]23)[C@@H]2C(C)(C)[C@]12OC(C)=O
Activity (J-Lat A1 [32]): Active

CCCc1cc(C)[nH]c(=O)c1CNC(=O)c1cc(-c2ccnc(N3CCN(C)CC3)c2)cc2c1cnn2C(C)C
Activity (J-Lat A1 [3]): inactive | Activity (J-Lat A1 [31]): Active
